Measured values taken from ChEMBL document CHEMBL3758162, “Synthesis, biological characterization and molecular modeling insights of spirochromanes as potent HDAC inhibitors” (Eur J Med Chem, 2016).

Legend:
CYP1A2 = target: T1, CYP1A2 (Homo sapiens, UniProt P05177); assay: Inhibition of human CYP1A2 using 3-cyano-7-ethoxycoumarin as substrate at 10 uM after 15 mins by fluorimetric analysis; type: ADME; settings: probe 3-cyano-7-ethoxycoumarin
T1 sequence (P05177 whole entry): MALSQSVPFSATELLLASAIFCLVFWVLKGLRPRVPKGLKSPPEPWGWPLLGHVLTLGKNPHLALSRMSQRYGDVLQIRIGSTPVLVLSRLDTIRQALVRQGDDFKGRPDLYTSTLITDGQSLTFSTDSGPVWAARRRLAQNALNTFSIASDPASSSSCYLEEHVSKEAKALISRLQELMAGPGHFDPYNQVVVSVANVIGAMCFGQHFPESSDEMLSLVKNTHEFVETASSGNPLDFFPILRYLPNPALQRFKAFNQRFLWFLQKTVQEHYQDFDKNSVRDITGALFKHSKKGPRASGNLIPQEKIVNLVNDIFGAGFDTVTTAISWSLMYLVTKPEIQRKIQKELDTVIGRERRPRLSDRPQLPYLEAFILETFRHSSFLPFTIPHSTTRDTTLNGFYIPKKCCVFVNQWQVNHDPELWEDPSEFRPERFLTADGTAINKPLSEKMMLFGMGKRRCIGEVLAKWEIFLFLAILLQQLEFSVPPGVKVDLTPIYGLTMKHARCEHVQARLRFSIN
Summary of the method: (§1)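 Test compounds at 10 µM in potassium phosphate buffer pH 7.4 with NADPH regenerating system (final 1.3 mM NADP⁺, 3.3 mM glucose 6-phosphate, 0.4 U/ml G6PDH); reaction started at 37 °C by adding Supersomes isoenzyme plus substrate. Enzyme and substrate amounts: CYP1A2 0.5 pmol, 5 µM CEC; CYP2C19 0.5 pmol, 25 µM CEC; CYP3A4 1 pmol, 50 µM BFC; CYP2D6 1.5 pmol, 1.5 µM AMMC. Stopped with acetonitrile/Tris base; fluorescence read; % inhibition versus enzyme without inhibitor; n≥2, mean.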

[1] = (§2) Metabolic stability in human liver microsomes assessed as compound remaining at 1 uM preincubated for 10 mins measured after 30 mins by LC-MS/MS analysis; type: ADME; settings: liver microsomes, read-out: Stability
Summary of the method: (§3)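 Compound at 1 µM pre-incubated 10 min at 37 °C in potassium phosphate buffer pH 7.4 with 0.5 mg/mL mouse or human hepatic microsomes. Parent quantified by LC-MS/MS (ESI+, MRM, verapamil internal standard). % remaining = peak area at 30 min / area at 0 min × 100; n≥2, mean.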

A549 = assay: Antiproliferative activity against human A549 cells assessed as cell viability after 72 hrs by CellTitre-Glo luminescent assay; type: functional, cell-based
Histone deacetylase = assay: Inhibition of HDAC in human HeLa cells nuclear extract using Fluor de lys as substrate after 15 mins by fluorometric analysis; type: cell-based
[2] = Solubility of the compound at pH 4.5; type: physicochemical; settings: buffer
CYP2D6 = CYP2D6 (Homo sapiens, UniProt P10635); assay: Inhibition of human CYP2D6 using 3-[2-(N,N-diethyl-N-methylamino)ethyl]-7-methoxy-4-methylcoumarin as substrate at 10 uM after 30 mins by fluorimetric analysis; type: ADME; summary of the method: as §1
K562 = assay: Antiproliferative activity against human K562 cells assessed as cell viability after 72 hrs by CellTitre-Glo luminescent assay; type: functional, cell-based
[3] = Antiproliferative activity against human HCT116 cells assessed as cell viability after 72 hrs by CellTitre-Glo luminescent assay; type: functional, cell-based, HCT-116
[4] = Metabolic stability in mouse liver microsomes assessed as compound remaining at 1 uM preincubated for 10 mins measured after 30 mins by LC-MS/MS analysis; type: ADME; settings: for remaining at 0.5 h, 1 µM: liver microsomes, read-out: Stability; summary of the method: as §3
CYP3A4 = CYP3A4 (Homo sapiens, UniProt P08684); assay: Inhibition of human CYP3A4 using 7-benzyloxy-4-(trifluoromethyl)-coumarin as substrate at 10 uM after 30 mins by fluorimetric analysis; type: ADME; settings: probe 7-benzyloxy-4-(trifluoromethyl)-coumarin; summary of the method: as §1
CYP2C19 = CYP2C19 (Homo sapiens, UniProt P33261); assay: Inhibition of human CYP2C19 using 3-cyano-7-ethoxycoumarin as substrate at 10 uM after 30 mins by fluorimetric analysis; type: ADME; settings: probe 3-cyano-7-ethoxycoumarin; summary of the method: as §1
[5] = target: T2, Protein deacetylase HDAC6 (Homo sapiens, UniProt Q9UBN7); assay: Inhibition of HDAC6 (unknown origin)
T2 sequence (Q9UBN7 whole entry): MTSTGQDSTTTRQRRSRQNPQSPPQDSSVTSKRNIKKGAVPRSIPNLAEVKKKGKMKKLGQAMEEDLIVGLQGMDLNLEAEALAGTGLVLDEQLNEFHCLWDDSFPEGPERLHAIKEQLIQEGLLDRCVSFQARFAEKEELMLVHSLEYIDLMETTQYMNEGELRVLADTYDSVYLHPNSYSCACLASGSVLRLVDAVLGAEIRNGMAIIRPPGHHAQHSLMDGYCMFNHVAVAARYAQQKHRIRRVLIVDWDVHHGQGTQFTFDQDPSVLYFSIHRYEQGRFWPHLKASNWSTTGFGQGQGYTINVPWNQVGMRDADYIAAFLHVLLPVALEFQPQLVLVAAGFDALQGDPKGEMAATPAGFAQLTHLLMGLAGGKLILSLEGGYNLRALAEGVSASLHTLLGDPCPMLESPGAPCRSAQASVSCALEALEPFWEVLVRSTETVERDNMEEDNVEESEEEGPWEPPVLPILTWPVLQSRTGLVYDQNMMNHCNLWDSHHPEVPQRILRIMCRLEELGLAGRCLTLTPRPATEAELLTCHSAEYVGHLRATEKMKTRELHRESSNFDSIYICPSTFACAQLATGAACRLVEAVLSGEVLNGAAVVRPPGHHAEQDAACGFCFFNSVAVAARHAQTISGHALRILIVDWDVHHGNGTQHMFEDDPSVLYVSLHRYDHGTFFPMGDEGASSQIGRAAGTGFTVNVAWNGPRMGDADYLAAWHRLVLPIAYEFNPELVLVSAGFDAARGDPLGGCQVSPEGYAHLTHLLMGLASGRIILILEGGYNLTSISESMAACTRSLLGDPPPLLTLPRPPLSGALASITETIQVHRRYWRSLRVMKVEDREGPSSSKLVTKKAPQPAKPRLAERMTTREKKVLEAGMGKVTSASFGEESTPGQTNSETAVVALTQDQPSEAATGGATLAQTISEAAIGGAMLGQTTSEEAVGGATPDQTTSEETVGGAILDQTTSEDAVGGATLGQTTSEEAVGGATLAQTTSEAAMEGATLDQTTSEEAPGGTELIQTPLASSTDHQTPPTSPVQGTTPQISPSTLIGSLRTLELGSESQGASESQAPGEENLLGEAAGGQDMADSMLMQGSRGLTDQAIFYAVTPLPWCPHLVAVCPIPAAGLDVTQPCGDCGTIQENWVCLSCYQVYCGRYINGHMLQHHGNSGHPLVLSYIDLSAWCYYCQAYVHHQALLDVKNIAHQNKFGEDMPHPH

Histone deacetylase 2 = Histone deacetylase 2 (Homo sapiens, UniProt Q92769); assay: Inhibition of HDAC2 (unknown origin)
Histone deacetylase 3 = Histone deacetylase 3 (Homo sapiens, UniProt O15379); assay: Inhibition of HDAC3 (unknown origin)
Liver microsome = assay: as §2; type: ADME; settings: microsomes, 0.5 h, 1 µM; summary of the method: as §3

Chain of CYP3A4 (P08684 whole entry): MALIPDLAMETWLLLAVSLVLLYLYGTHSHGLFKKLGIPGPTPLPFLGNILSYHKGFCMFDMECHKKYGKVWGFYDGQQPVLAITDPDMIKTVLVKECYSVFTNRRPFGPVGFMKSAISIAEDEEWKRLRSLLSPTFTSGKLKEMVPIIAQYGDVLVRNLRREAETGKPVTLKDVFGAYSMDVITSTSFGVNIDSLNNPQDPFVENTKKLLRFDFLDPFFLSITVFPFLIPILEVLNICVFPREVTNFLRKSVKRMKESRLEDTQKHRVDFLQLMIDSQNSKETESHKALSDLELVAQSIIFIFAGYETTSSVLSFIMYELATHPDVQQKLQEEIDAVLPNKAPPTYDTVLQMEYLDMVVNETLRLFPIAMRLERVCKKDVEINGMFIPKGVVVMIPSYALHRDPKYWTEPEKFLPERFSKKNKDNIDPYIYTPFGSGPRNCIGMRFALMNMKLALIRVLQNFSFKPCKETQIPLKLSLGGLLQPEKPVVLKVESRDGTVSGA
Chain of CYP2D6 (P10635 whole entry): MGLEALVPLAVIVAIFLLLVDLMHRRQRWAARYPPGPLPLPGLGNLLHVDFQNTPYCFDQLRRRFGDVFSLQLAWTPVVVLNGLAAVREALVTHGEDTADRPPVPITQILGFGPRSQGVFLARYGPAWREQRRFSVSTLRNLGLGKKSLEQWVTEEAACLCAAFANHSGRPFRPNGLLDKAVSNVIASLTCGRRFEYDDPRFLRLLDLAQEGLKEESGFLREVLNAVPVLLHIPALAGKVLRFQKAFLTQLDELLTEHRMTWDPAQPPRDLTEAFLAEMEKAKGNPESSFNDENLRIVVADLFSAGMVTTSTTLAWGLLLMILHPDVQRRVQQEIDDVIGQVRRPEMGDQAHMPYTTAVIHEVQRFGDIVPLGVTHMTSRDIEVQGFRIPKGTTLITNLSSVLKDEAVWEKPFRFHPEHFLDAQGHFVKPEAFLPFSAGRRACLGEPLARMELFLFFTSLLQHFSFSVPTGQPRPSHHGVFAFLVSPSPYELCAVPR
Chain of CYP2C19 (P33261 whole entry): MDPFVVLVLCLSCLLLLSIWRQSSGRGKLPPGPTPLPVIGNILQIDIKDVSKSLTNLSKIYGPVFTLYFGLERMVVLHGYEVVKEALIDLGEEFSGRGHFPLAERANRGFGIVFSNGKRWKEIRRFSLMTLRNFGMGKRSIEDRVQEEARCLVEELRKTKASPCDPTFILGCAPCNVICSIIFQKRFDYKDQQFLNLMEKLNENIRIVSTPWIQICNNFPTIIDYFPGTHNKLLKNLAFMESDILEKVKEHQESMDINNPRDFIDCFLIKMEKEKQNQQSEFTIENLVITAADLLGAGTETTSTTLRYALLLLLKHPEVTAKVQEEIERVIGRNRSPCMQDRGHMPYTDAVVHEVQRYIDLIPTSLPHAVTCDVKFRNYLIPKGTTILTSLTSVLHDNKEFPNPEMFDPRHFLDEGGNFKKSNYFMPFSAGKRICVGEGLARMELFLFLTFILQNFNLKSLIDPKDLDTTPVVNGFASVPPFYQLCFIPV
Chain of Histone deacetylase 3 (O15379 whole entry): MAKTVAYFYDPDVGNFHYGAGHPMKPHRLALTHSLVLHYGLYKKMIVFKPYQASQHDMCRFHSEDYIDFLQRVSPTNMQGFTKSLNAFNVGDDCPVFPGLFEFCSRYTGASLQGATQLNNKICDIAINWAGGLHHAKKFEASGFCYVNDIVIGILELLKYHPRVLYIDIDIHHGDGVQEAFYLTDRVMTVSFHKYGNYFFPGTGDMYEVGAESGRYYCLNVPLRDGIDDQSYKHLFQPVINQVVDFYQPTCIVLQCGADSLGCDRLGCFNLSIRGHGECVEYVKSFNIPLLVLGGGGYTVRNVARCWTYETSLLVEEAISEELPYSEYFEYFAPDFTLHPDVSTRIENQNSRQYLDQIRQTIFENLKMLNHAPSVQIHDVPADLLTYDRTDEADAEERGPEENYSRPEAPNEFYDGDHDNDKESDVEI
Chain of Histone deacetylase 2 (Q92769 whole entry): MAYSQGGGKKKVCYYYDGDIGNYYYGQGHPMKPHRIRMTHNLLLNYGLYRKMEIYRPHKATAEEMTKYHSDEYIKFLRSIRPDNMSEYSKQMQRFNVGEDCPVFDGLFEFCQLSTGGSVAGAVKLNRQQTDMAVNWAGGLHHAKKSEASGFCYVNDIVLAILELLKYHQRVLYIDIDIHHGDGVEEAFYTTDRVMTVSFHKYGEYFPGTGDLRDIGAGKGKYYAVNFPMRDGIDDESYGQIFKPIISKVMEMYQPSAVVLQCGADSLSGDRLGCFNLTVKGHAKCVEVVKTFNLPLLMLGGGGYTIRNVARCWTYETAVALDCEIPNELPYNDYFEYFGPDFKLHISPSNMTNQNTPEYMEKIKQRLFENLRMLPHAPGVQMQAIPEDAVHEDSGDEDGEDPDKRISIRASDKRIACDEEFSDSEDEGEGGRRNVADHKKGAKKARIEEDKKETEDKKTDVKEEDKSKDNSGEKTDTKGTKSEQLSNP

SMILES	inhibition at 0.25 h, 10 µM (CYP1A2)	remaining at 0.5 h, 1 µM [1]	IC50 (A549; Homo sapiens, A549, 72 h)	IC50 (Histone deacetylase)	solubility [2]	inhibition at 0.5 h, 10 µM (CYP2D6)	IC50 (K562; Homo sapiens, K562, 72 h)	IC50 ([3]; Homo sapiens, HCT-116, 72 h)	remaining at 0.5 h, 1 µM [4]	inhibition at 0.5 h, 10 µM (CYP3A4)	inhibition at 0.5 h, 10 µM (CYP2C19)	IC50 [5]	IC50 (Histone deacetylase 2)	IC50 (Histone deacetylase 3)	Stability (Liver microsome)	IC50 (A549; a549)	IC50 (K562; k562)	IC50 ([3]; hct-116)	Stability ([4]; microsomes, 0.5 h, 1 µM)
O=C(/C=C/c1ccc2c(c1)C(=O)CC1(CN(Cc3ccccc3)C1)O2)NO	5%	44%	0.245 µM	0.067 µM	> 500 µM	64%	0.175 µM	0.076 µM	44%	53%	40%	–	–	–	–	–	–	–	–
Cn1cc(CN2CC3(CC(=O)c4cc(/C=C/C(=O)NO)ccc4O3)C2)c2ccccc21	8%	51%	0.242 µM	0.062 µM	> 500 µM	74%	0.046 µM	0.078 µM	27%	84%	68%	–	–	–	–	–	–	–	–
CN1CCCC2(CC(=O)c3cc(/C=C/C(=O)NO)ccc3O2)C1 (racemic)	5%	42%	0.103 µM	0.237 µM	> 500 µM	14%	0.056 µM	0.063 µM	72%	51%	12%	–	–	–	–	–	–	–	–
Cn1cc(CN2CCCC3(CC2)CC(=O)c2cc(/C=C/C(=O)NO)ccc2O3)c2ccccc21 (racemic)	–	< 30%	0.26 µM	0.114 µM	–	–	0.046 µM	0.06 µM	19%	–	–	–	–	–	–	–	–	–	–
O=C(/C=C/c1ccc2c(c1)C(=O)CC1(CCCN(CCc3ccccc3)CC1)O2)NO (racemic)	5%	27%	0.184 µM	0.056 µM	> 500 µM	52%	0.188 µM	0.062 µM	39%	41%	81%	–	–	–	–	–	–	–	–
CN1CCCC2(CC1)CC(=O)c1cc(/C=C/C(=O)NO)ccc1O2 (racemic)	5%	79%	0.534 µM	0.114 µM	> 500 µM	5%	0.329 µM	0.098 µM	62%	12%	9%	–	–	–	–	–	–	–	–
O=C(/C=C/c1ccc2c(c1)C(=O)CC1(CCN(CCc3ccccc3)C1)O2)NO (racemic)	5%	31%	0.272 µM	0.027 µM	> 500 µM	41%	0.102 µM	0.043 µM	31%	64%	59%	–	–	–	–	–	–	–	–
O=C(/C=C/c1ccc2c(c1)C(=O)CC1(CCCN(Cc3ccccc3)CC1)O2)NO (racemic)	–	19%	0.371 µM	0.073 µM	–	–	0.162 µM	0.047 µM	25%	–	–	0.151 µM	0.072 µM	0.03 µM	–	–	–	–	–
O=C(/C=C/c1ccc2c(c1)C(=O)CC1(CCCN(Cc3ccc(F)cc3)CC1)O2)NO (racemic)	–	11%	0.333 µM	0.149 µM	–	–	0.144 µM	0.063 µM	25%	–	–	–	–	–	–	–	–	–	–
O=C(/C=C/c1ccc2c(c1)C(=O)CC1(CCN(Cc3ccccc3)C1)O2)NO (single isomer, unassigned; (-))	–	–	–	0.026 µM	–	–	–	–	–	–	–	–	–	–	23%	0.332 µM	0.119 µM	0.066 µM	19%
O=C(/C=C/c1ccc2c(c1)C(=O)CC1(CCN(Cc3ccccc3)C1)O2)NO (stereo in doubt; 32j)	–	–	–	0.037 µM	–	–	–	–	–	–	–	–	–	–	11%	0.303 µM	0.13 µM	0.071 µM	–
O=C(CCCCCCC(=O)Nc1ccccc1)NO [VORINOSTAT]	25%	93%	–	–	–	25%	–	–	82%	35%	69%	–	–	–	–	–	–	–	–
